Publication PMC5073817 (ACS chemical neuroscience, 2016)
Entries after “also recorded” stand apart in the source; their conditions may differ. Read-outs that look alike come from different tables or passages of the source. Marks after values point to notes of the source that are not given here.

Key:
6-OHDA lesion models = details: various 6-OHDA lesion models; cited from earlier work
[1] = test system: unilateral 6-OHDA lesion forelimb asymmetry; experiment: 6-OHDA lesion-induced forelimb asymmetry; type: in vivo, rats
mGlu2/4 heteromers = mGlu2/4 heteromers (Rattus norvegicus, UniProt P31423); experiment: CODA-RET assay, mGlu4_L1/mGlu2_L2; type: cell-based; details: for max response (BRET) in presence of PAM: L-AP4; for potentiation of L-AP4 responses: mGlu4_L1 and mGlu2_L2 coexpressed
Chain of mGlu2/4 heteromers (P31423 33-912): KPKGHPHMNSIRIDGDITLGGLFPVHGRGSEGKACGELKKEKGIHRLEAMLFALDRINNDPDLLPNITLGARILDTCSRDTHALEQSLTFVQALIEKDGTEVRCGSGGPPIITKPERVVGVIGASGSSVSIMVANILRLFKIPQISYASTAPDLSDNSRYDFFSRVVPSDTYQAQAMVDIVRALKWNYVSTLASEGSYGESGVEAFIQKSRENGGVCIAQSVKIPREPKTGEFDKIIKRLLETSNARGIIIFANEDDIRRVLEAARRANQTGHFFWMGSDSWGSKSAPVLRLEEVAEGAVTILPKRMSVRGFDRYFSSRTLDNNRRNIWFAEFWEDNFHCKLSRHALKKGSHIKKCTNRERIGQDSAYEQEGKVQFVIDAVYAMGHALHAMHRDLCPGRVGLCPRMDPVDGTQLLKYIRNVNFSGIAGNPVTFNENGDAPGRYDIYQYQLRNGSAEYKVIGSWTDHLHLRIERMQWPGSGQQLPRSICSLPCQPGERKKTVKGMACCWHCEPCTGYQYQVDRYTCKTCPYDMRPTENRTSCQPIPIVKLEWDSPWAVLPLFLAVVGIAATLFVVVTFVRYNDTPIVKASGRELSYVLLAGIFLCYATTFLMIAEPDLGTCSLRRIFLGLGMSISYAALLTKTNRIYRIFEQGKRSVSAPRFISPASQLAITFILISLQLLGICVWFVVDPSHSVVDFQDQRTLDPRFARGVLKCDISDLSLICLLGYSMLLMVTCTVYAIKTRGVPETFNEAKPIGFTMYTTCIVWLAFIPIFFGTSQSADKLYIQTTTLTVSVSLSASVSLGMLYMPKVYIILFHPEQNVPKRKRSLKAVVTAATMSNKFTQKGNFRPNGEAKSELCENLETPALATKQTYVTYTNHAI
Chain of mGlu2/4 heteromers (P31421 19-872 partner): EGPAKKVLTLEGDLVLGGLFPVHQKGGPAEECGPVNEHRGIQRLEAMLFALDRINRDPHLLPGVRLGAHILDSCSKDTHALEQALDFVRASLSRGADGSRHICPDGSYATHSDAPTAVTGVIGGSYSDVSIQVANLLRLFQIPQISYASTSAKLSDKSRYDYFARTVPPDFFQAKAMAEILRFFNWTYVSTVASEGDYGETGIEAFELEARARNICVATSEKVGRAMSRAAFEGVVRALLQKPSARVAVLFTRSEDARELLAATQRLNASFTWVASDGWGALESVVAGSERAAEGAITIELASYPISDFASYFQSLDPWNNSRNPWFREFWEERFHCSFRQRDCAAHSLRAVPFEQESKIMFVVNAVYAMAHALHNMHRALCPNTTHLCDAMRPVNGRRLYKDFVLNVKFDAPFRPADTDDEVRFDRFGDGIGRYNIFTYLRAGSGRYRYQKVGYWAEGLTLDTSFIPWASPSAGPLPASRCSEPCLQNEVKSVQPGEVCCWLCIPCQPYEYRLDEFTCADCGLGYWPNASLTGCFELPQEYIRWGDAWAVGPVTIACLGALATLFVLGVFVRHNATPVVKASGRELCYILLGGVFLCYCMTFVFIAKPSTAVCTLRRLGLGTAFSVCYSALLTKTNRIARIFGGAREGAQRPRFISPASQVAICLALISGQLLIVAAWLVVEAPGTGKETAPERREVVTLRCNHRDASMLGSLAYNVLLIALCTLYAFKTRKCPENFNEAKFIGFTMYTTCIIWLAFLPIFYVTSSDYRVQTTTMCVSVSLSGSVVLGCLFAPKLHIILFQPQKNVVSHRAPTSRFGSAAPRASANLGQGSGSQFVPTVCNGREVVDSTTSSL
Method in brief: (§1)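 HEK-293T cells were PEI-transfected with HA-tagged rat mGlu constructs bearing luciferase fragments, plus Gαi-mVenus, Gβ1 and Gγ2. Plasmid ratios were 4:4:1:1:1 for mGlu4-L1/mGlu4-L2 homomers and 4:8:1:1:1 for mGlu4-L1/mGlu2-L2 heteromers. At 48 h, about 200 000 cells/well in PBS were stimulated 5 min at 37 °C with L-AP4 with or without increasing compound. Coelenterazine H (5 µM) was added, read 2 min later; BRET ratio = 510–540 nm over 485 nm.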

mGlu2/4 = experiment: Glutamate concentration-response curve shift in cells expressing mGlu2 and mGlu4; type: cell-based, rat; details: for effect on the glutamate CRC: cells expressing mGlu2 and mGlu4; for fold shift of glutamate CRC / glutamate pEC50 in presence of PAM: mGlu2/4 cells
mGlu4 = mGlu4 (Rattus norvegicus, UniProt P31423); experiment: Glutamate concentration-response curve shift in cells expressing mGlu4 alone; type: cell-based; details: for fold shift of glutamate CRC / glutamate pEC50 in presence of PAM: mGlu4 alone
Chain of mGlu4 (P31423 33-912): as the sequence (P31423 33-912) above

[2] = test system: mGlu2 coexpressed with mGlu4; details: cited from earlier work
mGlu4 homomers = mGlu4 homomers (Rattus norvegicus, UniProt P31423); experiment: CODA-RET assay, mGlu4_L1/mGlu4_L2; type: cell-based; details: for max response (BRET) in presence of PAM: mGlu4_L1/mGlu4_L2, L-AP4; for potentiation of L-AP4 responses: mGlu4 labeled with L1 or L2
Chain of mGlu4 homomers (P31423 33-912): as above
Chain of mGlu4 homomers (P31423 33-912): as above
Method in brief: as §1

[3] = test system: rotarod motor performance; experiment: Rotarod test; type: in vivo, rats; details: doses up to 100 mg/kg p.o., tested 30 min later
Method in brief: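 Rats were pre-trained on the rotarod, then given vehicle or test compound at 10, 30, 56.6 or 100 mg/kg p.o. (10 mL/kg). Motor performance was tested 30 min after dosing.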

[4] = cited from earlier work
[5] = test system: haloperidol-induced catalepsy; experiment: Haloperidol-induced catalepsy; type: in vivo, Sprague–Dawley rats; details: oral, catalepsy assessed 30 min after dosing
[6] = Plasma and brain exposure time course after 30 mg/kg dose; type: in vivo; details: rat
rat mGlu4 = rat mGlu4 (Rattus norvegicus, UniProt P31423); experiment: GIRK/thallium flux assay, rat mGlu4/HEK/GIRK cells; type: cell-based
Chain of rat mGlu4 (P31423 33-912): as above
Method in brief: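 Polyclonal HEK/GIRK cells stably expressing rat mGlu4 (pIRESpuro3, puromycin-selected) were loaded with 330 nM final FluoZin-2 AM in HBSS/20 mM HEPES pH 7.4 for 1 h at room temperature. Thallium flux was read kinetically at room temperature. EC50 came from four-parameter logistic fits; three determinations in triplicate, mean ± SEM.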

human mGlu4 = human mGlu4 (Homo sapiens, UniProt Q14833); experiment: Gqi5-mediated calcium mobilization assay, human mGlu4/Gqi5/CHO cells; type: cell-based; details: absence of glutamate
Chain of human mGlu4 (Q14833 33-912): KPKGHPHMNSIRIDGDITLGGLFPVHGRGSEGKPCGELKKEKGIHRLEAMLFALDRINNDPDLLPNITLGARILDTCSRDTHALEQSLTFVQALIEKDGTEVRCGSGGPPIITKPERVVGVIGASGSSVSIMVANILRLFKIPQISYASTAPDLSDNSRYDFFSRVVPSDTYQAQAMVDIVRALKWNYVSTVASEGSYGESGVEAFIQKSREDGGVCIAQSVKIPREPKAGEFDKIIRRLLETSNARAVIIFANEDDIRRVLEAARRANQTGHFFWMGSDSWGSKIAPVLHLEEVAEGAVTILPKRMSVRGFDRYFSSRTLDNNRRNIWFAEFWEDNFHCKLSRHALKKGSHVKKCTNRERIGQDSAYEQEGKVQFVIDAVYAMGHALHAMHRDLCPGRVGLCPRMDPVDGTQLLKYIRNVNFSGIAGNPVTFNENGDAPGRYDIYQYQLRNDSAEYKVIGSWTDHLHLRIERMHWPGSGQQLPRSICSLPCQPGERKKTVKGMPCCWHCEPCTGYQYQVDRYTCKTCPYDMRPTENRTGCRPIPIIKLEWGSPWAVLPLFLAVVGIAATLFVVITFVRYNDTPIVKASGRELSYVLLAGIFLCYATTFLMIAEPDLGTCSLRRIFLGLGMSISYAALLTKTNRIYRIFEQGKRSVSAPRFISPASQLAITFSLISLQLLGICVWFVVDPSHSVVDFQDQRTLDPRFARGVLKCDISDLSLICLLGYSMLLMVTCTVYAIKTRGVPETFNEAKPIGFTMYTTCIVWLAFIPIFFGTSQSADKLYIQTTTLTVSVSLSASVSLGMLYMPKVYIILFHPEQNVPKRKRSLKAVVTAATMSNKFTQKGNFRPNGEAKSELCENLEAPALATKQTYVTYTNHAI

[7] = test system: haloperidol-induced catalepsy; details: 56.6 mg/kg p.o.; previously demonstrated; cited from earlier work
[8] = CODA-RET, labeled mGlu2 and mGlu4 coexpressed

SMILES: Cc1ccnc(Nc2nc(-c3cn[nH]c3)c(C)s2)n1 [ADX88178]
- potentiation of the effects of subthreshold doses of L-DOPA (6-OHDA lesion models): potentiate the effects of subthreshold doses of L-DOPA

SMILES: N[C@@H](Cc1ccc(O)c(O)c1)C(=O)O [L-DOPA]
- reversal of forelimb asymmetry ([1]; 0.75 mg/kg alone): inactive alone
- reversal of forelimb asymmetry ([1]; 2.5 mg/kg dose): completely reversed motor deficits

SMILES: NC(=O)[C@@H]1CCCC[C@@H]1C(=O)Nc1ccc(Cl)c(Cl)c1 [Lu AF21934]
- max response (BRET) in presence of PAM (mGlu2/4 heteromers; [8]): 0.032 ± 0.004
- L-AP4 pEC50 in presence of PAM (mGlu2/4 heteromers; CODA-RET, labeled mGlu2 and mGlu4 coexpressed, mean ± SEM): 7.66 ± 0.11
- potentiation of L-AP4 responses (mGlu2/4 heteromers): able to potentiate responses
- effect on the glutamate CRC (mGlu2/4): induced a leftward shift in the glutamate CRC
- fold shift of glutamate CRC (mGlu2/4; PAM concentration −4.5 (log)): 3.2 ± 0.07
- glutamate pEC50 in presence of PAM (mGlu2/4; PAM concentration −4.5 (log)): 6.41 ± 0.08 ^b
- fold shift of glutamate CRC (mGlu2/4; PAM concentration −5 (log)): 2.8 ± 0.07 ^c
- glutamate pEC50 in presence of PAM (mGlu2/4; PAM concentration −5 (log)): 6.36 ± 0.08 ^b
- fold shift of glutamate CRC (mGlu2/4; PAM concentration −5.5 (log)): 2.4 ± 0.13 ^c
- glutamate pEC50 in presence of PAM (mGlu2/4; PAM concentration −5.5 (log)): 6.29 ± 0.06 ^b
- fold shift of glutamate CRC (mGlu2/4; PAM concentration −6 (log)): 1.7 ± 0.04
- glutamate pEC50 in presence of PAM (mGlu2/4; PAM concentration −6 (log)): 6.13 ± 0.09 ^b
- fold shift of glutamate CRC (mGlu2/4; PAM concentration −6.5 (log)): 1.2 ± 0.05 ^c
- glutamate pEC50 in presence of PAM (mGlu2/4; PAM concentration −6.5 (log)): 6.00 ± 0.09 ^b
- fold shift of glutamate CRC (mGlu2/4; PAM concentration −7 (log)): 1.2 ± 0.07
- glutamate pEC50 in presence of PAM (mGlu2/4; PAM concentration −7 (log)): 5.99 ± 0.06
- fold shift of glutamate CRC (mGlu2/4; PAM concentration −8 (log)): 1.0 ± 0.07
- glutamate pEC50 in presence of PAM (mGlu2/4; PAM concentration −8 (log)): 5.91 ± 0.11
- fold shift of glutamate CRC (mGlu4; PAM concentration −4.5 (log)): 4.2 ± 0.42
- glutamate pEC50 in presence of PAM (mGlu4; PAM concentration −4.5 (log)): 5.43 ± 0.08 ^b
- fold shift of glutamate CRC (mGlu4; PAM concentration −5 (log)): 3.8 ± 0.21 ^c
- glutamate pEC50 in presence of PAM (mGlu4; PAM concentration −5 (log)): 5.39 ± 0.06 ^b
- fold shift of glutamate CRC (mGlu4; PAM concentration −5.5 (log)): 3.2 ± 0.28 ^c
- glutamate pEC50 in presence of PAM (mGlu4; PAM concentration −5.5 (log)): 5.32 ± 0.07 ^b
- fold shift of glutamate CRC (mGlu4; PAM concentration −6 (log)): 2.1 ± 0.17
- glutamate pEC50 in presence of PAM (mGlu4; PAM concentration −6 (log)): 5.14 ± 0.07 ^b
- fold shift of glutamate CRC (mGlu4; PAM concentration −6.5 (log)): 1.6 ± 0.09 ^c
- glutamate pEC50 in presence of PAM (mGlu4; PAM concentration −6.5 (log)): 5.00 ± 0.04 ^b
- fold shift of glutamate CRC (mGlu4; PAM concentration −7 (log)): 1.5 ± 0.12
- glutamate pEC50 in presence of PAM (mGlu4; PAM concentration −7 (log)): 4.99 ± 0.07 ^b
- fold shift of glutamate CRC (mGlu4; PAM concentration −8 (log)): 1.1 ± 0.03
- glutamate pEC50 in presence of PAM (mGlu4; PAM concentration −8 (log)): 4.85 ± 0.03
- potentiation when mGlu2 and mGlu4 are coexpressed [2]: induce potentiation regardless of mGlu2 expression
- max response (BRET) in presence of PAM (mGlu4 homomers; CODA-RET): 0.050 ± 0.003
- L-AP4 pEC50 in presence of PAM (mGlu4 homomers; CODA-RET, mGlu4_L1/mGlu4_L2, mean ± SEM): 7.70 ± 0.01
- potentiation of L-AP4 responses (mGlu4 homomers): able to potentiate responses
- potentiation of the effects of subthreshold doses of L-DOPA (6-OHDA lesion models): potentiate the effects of subthreshold doses of L-DOPA

SMILES: O=C(Nc1cc(Cl)cc(Cl)c1)[C@H]1CCCC[C@H]1C(=O)O [VU0155041]
- potentiation when mGlu2 and mGlu4 are coexpressed [2]: induce potentiation regardless of mGlu2 expression

SMILES: Fc1ccc(Nc2n[nH]c3cccnc23)cc1Cl [VU0418506, N-(3-chloro-4-fluorophenyl)-1H-pyrazolo[4,3-b]pyridin-3-amine]
- max response (BRET) in presence of PAM (mGlu2/4 heteromers; [8]): 0.021 ± 0.002
- potentiation of L-AP4 responses (mGlu2/4 heteromers): unable to potentiate L-AP4 responses
- effect on the glutamate CRC (mGlu2/4): no effect on the glutamate CRC
- glutamate pEC50 in presence of PAM (mGlu2/4; PAM concentration −5.5 (log)): 6.02 ± 0.02
- glutamate pEC50 in presence of PAM (mGlu2/4; PAM concentration −6.5 (log)): 5.89 ± 0.07
- glutamate pEC50 in presence of PAM (mGlu2/4; PAM concentration −7 (log)): 5.87 ± 0.05
- glutamate pEC50 in presence of PAM (mGlu2/4; PAM concentration −8 (log)): 5.86 ± 0.08
- impairment of rotorod performance [3]: did not observe any impairment
- brain penetration [4]: good brain penetration
- doses with significant activity in reversing catalepsy [5]: ≥ 3 mg/kg
- potentiation of glutamate response (mGlu4; cells only expressing mGlu4): induced significant potentiation
- glutamate pEC50 in presence of PAM (mGlu4; PAM concentration −5 (log)): 5.87 ± 0.13 ^b
- glutamate pEC50 in presence of PAM (mGlu4; PAM concentration −5.5 (log)): 6.07 ± 0.21 ^b
- glutamate pEC50 in presence of PAM (mGlu4; PAM concentration −6 (log)): 5.93 ± 0.12 ^b
- glutamate pEC50 in presence of PAM (mGlu4; PAM concentration −6.5 (log)): 5.67 ± 0.14 ^b
- glutamate pEC50 in presence of PAM (mGlu4; PAM concentration −7 (log)): 5.55 ± 0.17 ^b
- glutamate pEC50 in presence of PAM (mGlu4; PAM concentration −8 (log)): 5.08 ± 0.07
- time after dosing for which sustained plasma and brain levels were observed [6]: at least 6 h
- EC50 (rat mGlu4): 46.6 nM
- pEC50 (PAM potency) (rat mGlu4; rat mGlu4, GIRK/thallium flux, mean ± SEM): 7.34 ± 0.04
- EC50 (rat mGlu4; read-out: EC50 (PAM potency), rat mGlu4, GIRK/thallium flux): 46 nM
- direct allosteric agonist activity (compound added alone) (human mGlu4): does not exhibit direct allosteric agonist activity; also recorded: does not elicit activity in this assay in the absence of glutamate
- max response (BRET) in presence of PAM (mGlu4 homomers; CODA-RET): 0.047 ± 0.0004
- potentiation of L-AP4 responses (mGlu4 homomers): able to potentiate responses
- reversal of forelimb asymmetry ([1]; 3 mg/kg VU0418506 combined with 0.75 mg/kg L-DOPA): statistically significant efficacy
- reversal of forelimb asymmetry ([1]; 3 mg/kg alone): inactive alone
- reversal of forelimb asymmetry ([1]; 10 mg/kg administered alone, assessed after 30 min): statistically significant reversals of forelimb asymmetry
- reversal of forelimb asymmetry ([1]; 30 mg/kg administered alone, assessed after 30 min): statistically significant reversals of forelimb asymmetry

SMILES: Cc1cc(C)n(-c2cc(NC(=O)CN3CCN(C)CC3)nc(-c3ccco3)n2)n1 [compound 23, N-(6-(3,5-dimethyl-1H–pyrazol-1-yl)-2-(furan-2-yl)-pyrimidin-4-yl)-2-(4-methylpiperazin-1-yl)acetamide]
- reversal of haloperidol-induced catalepsy (positive control) [7]: robust reversal of haloperidol-induced catalepsy
